Reference: the array DNA melting data of Ke et al. (doi:10.1101/2024.01.08.574731)

Key:
[1] = melting temperature; fluorescence melt of hairpins on a sequencing array, two-state fit, raised by 9.35 °C to match UV melts; settings: sodium 0.088 M
How it was run: (§1)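 Library hairpins on a sequenced MiSeq flow cell carried annealed Cy3 and quencher oligos, and their Cy3 fluorescence was imaged in 50 mM Na-HEPES pH 8.0 with 25 mM NaCl, in 2.5 °C steps up to 60 °C. Signals were normalised to Cy3 before quenching and to control constructs. Melting temperature and folding enthalpy were obtained from bootstrapped two-state fits, combined by inverse-variance weighting across four replicates, and the fitted temperatures were then raised by 9.35 °C to match UV melts.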

[2] = folding enthalpy; higher = less favourable; fluorescence melt of hairpins on a sequencing array, two-state fit; settings: sodium 0.088 M
How it was run: as §1

GGCATTGGAAACAACGCC (((.(((....))).)))
Tm [1]: 44.6 °C
folding enthalpy [2]: -34.4 kcal/mol

GCCAACGAAAGTTACGGC ((((((....)))..)))
Tm [1]: 41.3 °C
folding enthalpy [2]: -26.1 kcal/mol

GGAGCTGCGAAAGCATCC (((..(((....))))))
Tm [1]: 32.4 °C
folding enthalpy [2]: -9.48 kcal/mol

GGTTTAGAAATAAACC ((((((....))))))
Tm [1]: 45.3 °C
folding enthalpy [2]: -29.2 kcal/mol

GATCCCCGCAGGGATC ((((((....))))))
Tm [1]: 62.8 °C
folding enthalpy [2]: -18.1 kcal/mol

GCCTGGCGAAAGCCTCGC ((..(((....)))..))
Tm [1]: 45.3 °C
folding enthalpy [2]: -9.28 kcal/mol

GGTGCCGAAAGGCAAACC ((((((....)))..)))
Tm [1]: 50.9 °C
folding enthalpy [2]: -14.6 kcal/mol

GGGATAGGAAACTACCCC (((.(((....))).)))
Tm [1]: 38.7 °C
folding enthalpy [2]: -23 kcal/mol

GATCCCCTCCGGGATC ((((((....))))))
Tm [1]: 58.4 °C
folding enthalpy [2]: -36 kcal/mol

GCTGTTGGAAACAACAGC (((((((....)))))))
Tm [1]: 67.1 °C
folding enthalpy [2]: -44.5 kcal/mol

GCCACGGGAAACCATGGC ((((.((....)).))))
Tm [1]: 48.6 °C
folding enthalpy [2]: -47.8 kcal/mol

GATCAGATACTGATC ((((((...))))))
Tm [1]: 50.6 °C
folding enthalpy [2]: -34.2 kcal/mol

GGAGCAGGAAACTACTCC ((((.((....)).))))
Tm [1]: 41.1 °C
folding enthalpy [2]: -27.4 kcal/mol

GCTTGGCGAAAGCATAGC (((..((....))..)))
Tm [1]: 46.2 °C
folding enthalpy [2]: -20.3 kcal/mol

GCGTATTACGC ((((...))))
Tm [1]: 54 °C
folding enthalpy [2]: -25 kcal/mol

GGTATGCCGAAAGGCACC (((..(((....))))))
Tm [1]: 34.1 °C
folding enthalpy [2]: -9.19 kcal/mol

GACCGCGAAAGCGAAGTC ((((((....)))..)))
Tm [1]: 47.4 °C
folding enthalpy [2]: -16.9 kcal/mol

CGCAGTCGGAAACGAGCG (((..(((....))))))
Tm [1]: 36 °C
folding enthalpy [2]: -10.9 kcal/mol

GATGCGGAAACGCATC ((((((....))))))
Tm [1]: 68.2 °C
folding enthalpy [2]: -31.3 kcal/mol

GCTATGCGAAAGCGTTGC ((.(.((....)).).))
Tm [1]: 48.9 °C
folding enthalpy [2]: -22.9 kcal/mol

GCCTTGGCGAAAGCCGGC (((..(((....))))))
Tm [1]: 56.9 °C
folding enthalpy [2]: -12.9 kcal/mol

GCAGCTGGAAACGGTTGC (((.(.(....).).)))
Tm [1]: 41.1 °C
folding enthalpy [2]: -29.1 kcal/mol

GATCATACAATGATC ((((((...))))))
Tm [1]: 48.4 °C
folding enthalpy [2]: -39.5 kcal/mol

GGTTGCGAAAGCAGAACC ((((((....)))..)))
Tm [1]: 47.5 °C
folding enthalpy [2]: -19.8 kcal/mol

GCTGCCGAAAGGCTAGC ((((((....))).)))
Tm [1]: 59.6 °C
folding enthalpy [2]: -16.7 kcal/mol

GATCGATATTTCGATC ((((((....))))))
Tm [1]: 53.1 °C
folding enthalpy [2]: -44.3 kcal/mol

CGGCCGGAAACGGGCCG ((((((....))).)))
Tm [1]: 66.9 °C
folding enthalpy [2]: -20 kcal/mol

GCGTGGCGAAAGCCCGGC ((..(((....)))..))
Tm [1]: 57.8 °C
folding enthalpy [2]: -14.9 kcal/mol

GGCTAGCGAAAGCTCGCC (((.(((....))).)))
Tm [1]: 58.8 °C
folding enthalpy [2]: -36.3 kcal/mol

GGTACGCGAAAGCGAACC (((.(((....))).)))
Tm [1]: 58 °C
folding enthalpy [2]: -24.8 kcal/mol

GTGTCGAAAGACAC (((((....)))))
Tm [1]: 68 °C
folding enthalpy [2]: -25.7 kcal/mol

GACAGCGAAAGCTCTGTC ((((((....)))..)))
Tm [1]: 39.6 °C
folding enthalpy [2]: -15.2 kcal/mol

GGTGAGTCGAAAGACACC (((..(((....))))))
Tm [1]: 39.5 °C
folding enthalpy [2]: -17.9 kcal/mol

GCGCCCGGAAACGGACGC (((.(((....))).)))
Tm [1]: 66.1 °C
folding enthalpy [2]: -47 kcal/mol

GCGGGAGACCGC ((((....))))
Tm [1]: 66.3 °C
folding enthalpy [2]: -14.4 kcal/mol

GCGAAAATCGC ((((...))))
Tm [1]: 45 °C
folding enthalpy [2]: -14.1 kcal/mol

GTGCGGGGAAACTCGCAC (((((.(....).)))))
Tm [1]: 61.2 °C
folding enthalpy [2]: -40.1 kcal/mol

GGGCAATCGAAAGATCCC (((..(((....))))))
Tm [1]: 34 °C
folding enthalpy [2]: -21.5 kcal/mol

GCGTAGGTACGC ((((....))))
Tm [1]: 52.8 °C
folding enthalpy [2]: -20.3 kcal/mol

GAACCTGGAAACAGGTTC (((((((....)))))))
Tm [1]: 65.5 °C
folding enthalpy [2]: -36.9 kcal/mol

GGACAGCGAAAGCTCTCC (((.(((....))).)))
Tm [1]: 38.4 °C
folding enthalpy [2]: -18.3 kcal/mol

GCGGTCACCCGC ((((....))))
Tm [1]: 56.2 °C
folding enthalpy [2]: -24.6 kcal/mol

GCGACCGATCGC ((((....))))
Tm [1]: 45.6 °C
folding enthalpy [2]: -21.4 kcal/mol

CGTTCGGAAACGAATACG ((((((....)))..)))
Tm [1]: 36.7 °C
folding enthalpy [2]: -19.2 kcal/mol

GCGGATTACCGC ((((....))))
Tm [1]: 54.9 °C
folding enthalpy [2]: -20 kcal/mol

GCACGCGAAAGCGCTGC ((((((....))).)))
Tm [1]: 62.4 °C
folding enthalpy [2]: -18.4 kcal/mol

GATCGGCCGCCCGATC ((((((....))))))
Tm [1]: 60.5 °C
folding enthalpy [2]: -40.4 kcal/mol

GATCTCGATCGAGATC ((((((....))))))
Tm [1]: 56.9 °C
folding enthalpy [2]: -48.5 kcal/mol

GCACCGCGAAAGCCGAGC ((.(.((....)).).))
Tm [1]: 39 °C
folding enthalpy [2]: -12.9 kcal/mol

GCGGCAGGAAACTGCTGC ((.((((....)))).))
Tm [1]: 62.9 °C
folding enthalpy [2]: -43.2 kcal/mol

GGTTCGGGAAACCGGATC (.(.(((....))).).)
Tm [1]: 38.2 °C
folding enthalpy [2]: -18.3 kcal/mol

GAAAAGCCGAAAGGCTTC (((..(((....))))))
Tm [1]: 36.8 °C
folding enthalpy [2]: -7.3 kcal/mol

GATCAGTCCCCTGATC ((((((....))))))
Tm [1]: 49.3 °C
folding enthalpy [2]: -35.7 kcal/mol

GGGCCGGGAAACCGGCTC (.(((((....))))).)
Tm [1]: 66.8 °C
folding enthalpy [2]: -15.4 kcal/mol

CGCGGAAGGCTCCGCG ((((((....))))))
Tm [1]: 68.7 °C
folding enthalpy [2]: -30.1 kcal/mol

GCTCCGCGAAAGCGTTGC ((..(((....)))..))
Tm [1]: 40.4 °C
folding enthalpy [2]: -14.2 kcal/mol

AGATCGAAAGATCT (((((....)))))
Tm [1]: 50.9 °C
folding enthalpy [2]: -23.2 kcal/mol

GGTGTGGGAAACCGCATC (.((.((....)).)).)
Tm [1]: 41.9 °C
folding enthalpy [2]: -23.7 kcal/mol

GATCTAGAAGTAGATC ((((((....))))))
Tm [1]: 39.9 °C
folding enthalpy [2]: -27.6 kcal/mol

GCTCGGCGAAAGCGAAGC (((..((....))..)))
Tm [1]: 47.2 °C
folding enthalpy [2]: -13.1 kcal/mol

GCCTAGCGAAAGCTTCGC ((..(((....)))..))
Tm [1]: 44.6 °C
folding enthalpy [2]: -7.98 kcal/mol

GATCGCTCAGGCGATC ((((((....))))))
Tm [1]: 67.9 °C
folding enthalpy [2]: -36.1 kcal/mol

GATCTTTTTGAAGATC ((((((....))))))
Tm [1]: 46.1 °C
folding enthalpy [2]: -34.5 kcal/mol

GTTTTAGGAAACTGAAAC ((((.((....)).))))
Tm [1]: 35.2 °C
folding enthalpy [2]: -22.1 kcal/mol

GAGCACGGAAACGCGCTC ((((.((....)).))))
Tm [1]: 55.3 °C
folding enthalpy [2]: -42.9 kcal/mol

GATCTACAACTAGATC ((((((....))))))
Tm [1]: 34.1 °C
folding enthalpy [2]: -25.6 kcal/mol

GCACGCCGAAAGGCATGC (((.(((....))).)))
Tm [1]: 60.5 °C
folding enthalpy [2]: -28 kcal/mol

GCTGGTGGAAACACTAGC (((.(((....))).)))
Tm [1]: 51.3 °C
folding enthalpy [2]: -40.8 kcal/mol

GCGCAAGGAAACTCACGC (((..((....))..)))
Tm [1]: 28.4 °C
folding enthalpy [2]: -15 kcal/mol

GATCACACGGTGATC ((((((...))))))
Tm [1]: 60.5 °C
folding enthalpy [2]: -37.5 kcal/mol

GGATCAGAAATGATCC ((((((....))))))
Tm [1]: 55.3 °C
folding enthalpy [2]: -36 kcal/mol

GACTTACGAAAGTAGTC (((.(((....))))))
Tm [1]: 43.1 °C
folding enthalpy [2]: -26.8 kcal/mol

GCGAGGCGAAAGCATAGC ((.(.((....)).).))
Tm [1]: 55.6 °C
folding enthalpy [2]: -21.2 kcal/mol

GCATCTGGAAACAGATGC (((((((....)))))))
Tm [1]: 67.3 °C
folding enthalpy [2]: -47.9 kcal/mol

GATAGACGAAAGTCATC (((.(((....))))))
Tm [1]: 38.4 °C
folding enthalpy [2]: -15.4 kcal/mol

GAGAGCGAAAGCTACCTC ((((((....)))..)))
Tm [1]: 30.1 °C
folding enthalpy [2]: -10.4 kcal/mol

GGGTGCGAAAGCAGGCCC ((((((....)))..)))
Tm [1]: 52.9 °C
folding enthalpy [2]: -18.2 kcal/mol

GATCCTACGTAGGATC ((((((....))))))
Tm [1]: 53.3 °C
folding enthalpy [2]: -40.6 kcal/mol

CAAACAGAAATGGTTG (((.((....)).)))
Tm [1]: 29.4 °C
folding enthalpy [2]: -13 kcal/mol

GGACCGGGAAACCGGTTC (.(((((....))))).)
Tm [1]: 59 °C
folding enthalpy [2]: -22.3 kcal/mol

GCAGTAGGAAACTGTTGC (((..((....))..)))
Tm [1]: 32.2 °C
folding enthalpy [2]: -18.3 kcal/mol

GTAACCGAAAGGTACTAC ((((((....)))..)))
Tm [1]: 40.8 °C
folding enthalpy [2]: -16.9 kcal/mol

GCCTGTGCGAAAGCAGGC (((..(((....))))))
Tm [1]: 56.5 °C
folding enthalpy [2]: -26.6 kcal/mol

GATCGGTGTGCCGATC ((((((....))))))
Tm [1]: 64.8 °C
folding enthalpy [2]: -33.2 kcal/mol

GCGCTGCGAAAGCAAGGC ((..(((....)))..))
Tm [1]: 46.7 °C
folding enthalpy [2]: -16 kcal/mol

GGTATGCGAAAGCAGACC (((.(((....))).)))
Tm [1]: 65.1 °C
folding enthalpy [2]: -35.3 kcal/mol

GGCACAGGAAACTATGCC ((((.((....)).))))
Tm [1]: 41.7 °C
folding enthalpy [2]: -29.2 kcal/mol

GAACCCGAAAGGGTCTTC ((((((....)))..)))
Tm [1]: 61.9 °C
folding enthalpy [2]: -22.8 kcal/mol

GATCCACGTATGGATC ((((((....))))))
Tm [1]: 51.6 °C
folding enthalpy [2]: -31.8 kcal/mol

GATCTCCGTCGAGATC ((((((....))))))
Tm [1]: 51 °C
folding enthalpy [2]: -41.3 kcal/mol

GAATCAGGAAACCGATTC (((((.(....).)))))
Tm [1]: 37.8 °C
folding enthalpy [2]: -26.3 kcal/mol

GCAACAGGAAACTGTTAC (.(((((....))))).)
Tm [1]: 34 °C
folding enthalpy [2]: -16.7 kcal/mol

GGTTCCGAAAGGAGGACC ((((((....)))..)))
Tm [1]: 38.1 °C
folding enthalpy [2]: -18.8 kcal/mol
